This data set is described as follows: Toxicity liver stage against HepG2, at 10uM. Type of data set: cell-based. The arrangement: test concentration 10 uM, cell line HepG2-A16-CD81EGFP. To be noted: human, HepG2-A16-CD81EGFP cells; read-out: INHIBITION
The gist of the method:
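Uninfected HepG2-A16-CD81EGFP cells, 3 × 10^3 per well, 1536-well, plated on prespotted compound at 10 μM final, parasite-free screening media added to match infected plates; puromycin 10 μM positive, DMSO 0.5% negative; run in parallel with 48 h PbLuc assay at 37 °C, 5% CO2; viability by CellTiter-Glo luminescence, normalized to controls.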

With `Cn1cc(C(C)(O)CNc2ccc(C(F)(F)F)cn2)cn1` (stereo not drawn), the cytotoxicity at 10 µM is -44.3%.

As to `Cc1nn(C2CCS(=O)(=O)C2)c(O)c1Cc1ccccc1` (stereo not drawn), the cytotoxicity at 10 µM was -44.6%.

As to `Cc1cccc(NC(=O)NC2CCC3(C2)OCCO3)c1Cl` (stereo not drawn), the cytotoxicity at 10 µM amounted to 10.6%.

With `Cc1nn(C)cc1C(C)Nc1ncc(C(N)=O)cc1Cl` (stereo not drawn), the cytotoxicity at 10 µM worked out at 3.68%. On to `NC(=O)CN1CCC(NC2CCCCc3ccccc32)CC1` (stereo not drawn), for which the cytotoxicity at 10 µM is -7.86%. For `CN(Cc1ccc(F)cc1)CC1(O)CCCN(CC(C)(C)C)C1=O` (stereo not drawn) the value was -9.35%. Consider `Cc1cc(C)n2c(CNCCNc3ccccc3)cnc2n1`, for which the cytotoxicity at 10 µM was -144%. With `CCc1ccc(C(=O)NC2CCc3nc(C)cn3C2)o1` (stereo not drawn), the cytotoxicity at 10 µM was -8.45%. Next, `COc1cccc(COCC(=O)N2CCCC(n3ccnc3)C2)c1` (stereo not drawn): -8.38%; `CCc1ccc(-c2noc(Cn3nc(C(N)=O)ccc3=O)n2)cc1`: -4.22%; `Cn1c(NCC(O)c2ccc(Cl)cc2)c(C#N)c(=O)n(C)c1=O` (stereo not drawn): -3.27%. Next, `CCOc1ccc(Cl)c(C(=O)NC(C(N)=O)c2ccccc2)n1` (stereo not drawn): -0.425%.

Take `Cc1cnc(C(=O)N2C[C@H]3CN(Cc4nccs4)C[C@H]3C2)cn1`: the cytotoxicity at 10 µM is -147%.

On to `COCCCN1CC2(CCC1=O)CCN(Cc1cc(C(C)C)no1)CC2`, for which the cytotoxicity at 10 µM is -2.1%. For `CC(C)(C)c1n[nH]c(C2CN(C(=O)c3cc(C4CC4)on3)CCO2)n1` (stereo not drawn), the cytotoxicity at 10 µM was -15.8%. Turning to `CCc1ncc2c(n1)CN(CCCc1nc3ccccc3o1)CC2`, the cytotoxicity at 10 µM was -10.6%. Next, `CN(C)C(=O)Cc1ccccc1NCc1cccc(F)c1F`: 9.03%; `CC(=O)c1cc(CC(=O)NCc2ccsc2)cs1`: 2.29%; `CN(C)CCN1CCO[C@H]2CN(Cc3ccccn3)C[C@H]21`: -1.91%. Next, `CC(NCCn1c(=O)oc2ccccc21)c1ccccn1` (stereo not drawn): -7.1%; `Cc1cc(C(=O)N2CCC(CCC(=O)NCCN(C)C)CC2)ccc1O`: 5.38%; `CCN1CCCC1CN(CCN(C)C)S(=O)(=O)c1cccc(C#N)c1` (stereo not drawn): -12.1%. Next, `O=C(CCOc1ccccc1)N1CCCC(c2ncc[nH]2)C1` (stereo not drawn): -2.68%; `CCC1CN(c2cnn(C)c(=O)c2Cl)CCO1` (stereo not drawn): -1.26%; `CC1CCc2n[nH]c(C(=O)NCCc3ccco3)c2C1` (stereo not drawn): -6.63%.

Take `CC(C)(C)n1ncc2c1NC(=O)CSC2c1ccc2c(c1)OCO2` (stereo not drawn): the cytotoxicity at 10 µM is 0.148%. On to `COc1cccc(CCC(=O)Nc2c(C)nn(C)c2C)c1OC`, for which the cytotoxicity at 10 µM stood at 1.98%.

For the compound `CCn1cnnc1C1CCN(C(=O)c2cccc(C)c2C)CC1`, the cytotoxicity at 10 µM was -3.61%. As to `Cn1ccc(C(=O)NC2CCC23CCN(Cc2ccc(F)cc2)CC3)c1` (stereo not drawn), the cytotoxicity at 10 µM was -147%. For `O=C(NCC1CC1)c1cc(Cl)c2c(c1)OCCCO2` the value was 0.344%. For `CNC(=O)NC(=O)C(C)N1CCN(C2CCCC2)CC1` (stereo not drawn) the value was -14%; for `CC1N(c2cnn(C)c2)C(=O)COC12CCN(Cc1ccoc1)CC2` (stereo not drawn), 0.997%. `Cc1cc(CN2CCN(Cc3ccccc3F)CC2)no1`: the cytotoxicity at 10 µM was 4.51%. Next, `CC(C)C(C)NC(=O)Nc1cccc2c1CCN(S(C)(=O)=O)C2` (stereo not drawn): -11.3%; `CN(Cc1ccc2c(c1)OCCO2)Cn1nc(C(C)(C)C)ccc1=O`: -12.4%; `COc1cn(CC(=O)N2CCC(c3ccccc3)CC2)c(C)cc1=O`: 1.11%.

For `CCn1cc(CNCc2ccc(C(=O)OC)cc2)c(C)n1`, the cytotoxicity at 10 µM is -3.78%. Next, `O=C(Nc1ccccc1)C1=NOC2(CCCN(C(=O)N3CCCC3)C2)C1` (stereo not drawn): -1.66%; `CCCN(CCC)c1ncc(S(=O)(=O)c2ccc(OC)cc2)c(N)n1`: 7.79%. For `COCC1CN(Cc2ccc(F)cc2)Cc2nn(C)cc21` (stereo not drawn), the cytotoxicity at 10 µM is -81.4%. Regarding `Cc1[nH]ccc1C(=O)N1CCC(c2nnc(Cn3cccn3)n2C)CC1`, the cytotoxicity at 10 µM was -11.5%. For `Cc1ccsc1CN(C)C(=O)c1cc2c([nH]c1=O)CCCC2=O` the value was -5.36%; for `CC(=O)N1CCC(Cc2cccc(-c3c(C)noc3C)n2)C1` (stereo not drawn), 0.664%; for `CC1(C)CN(S(=O)(=O)N2CCCC2)CC1c1ccccc1` (stereo not drawn), -0.71%. As for `CN(C)S(=O)(=O)N1CC[C@]2(O)CCN(Cc3cc(F)cc(F)c3)C[C@@H]2C1`, the cytotoxicity at 10 µM is -0.757%. `COc1ccccc1CCN(C)C(=O)NC(C)c1nncn1C` (stereo not drawn): the cytotoxicity at 10 µM was -1.88%. As for `CN(CCOc1cccc(S(C)(=O)=O)c1)c1ccccc1`, the cytotoxicity at 10 µM came to 2.3%.

Turning to `CSc1ccc(C(=O)N2CC(=O)N(CC3CC3)CC(O)C2)cc1` (stereo not drawn), the cytotoxicity at 10 µM came to 0.174%.

As for `Cc1nc(C2CCCN2C(=O)c2ccc(N(C)C)nn2)no1` (stereo not drawn), the cytotoxicity at 10 µM was -12.9%. Next, `CN(Cc1ncc(-c2ccccc2C(=O)O)s1)c1ncccn1`: 1.69%; `CC(NC(=O)NCCCn1cncn1)c1ccc(F)cc1` (stereo not drawn): -9.92%.

In the case of `c1csc(-c2nc(CNC3CCc4ncnn4C3)cs2)c1` (stereo not drawn), the cytotoxicity at 10 µM worked out at 2.07%. In the case of `Cc1cc(CN2CCN(c3ccc4nncn4n3)C(C)C2)no1` (stereo not drawn), the cytotoxicity at 10 µM is -4.66%. For `O=C1NCCN(C(=O)c2cn3ccsc3n2)C1c1cccc(F)c1` (stereo not drawn) the value was -5.18%; for `CCCN1CCN(C(=O)c2cnc(C)nc2)[C@H]2CS(=O)(=O)C[C@H]21`, 0.0652%.

Consider `CS(=O)(=O)N1CCCCCC1C1CCN(c2ncccn2)CC1` (stereo not drawn), for which the cytotoxicity at 10 µM is -7.98%. For `CC(C)OCCOCc1cccc(NC(=O)NCc2cnn(C)c2)c1` the value was -1.11%; for `Cc1ccsc1CNC(=O)CSc1nnc[nH]1`, -0.655%. On to `O=C(C1CCCC1)N1CC2(CCCN(C3COC3)C2)Cc2ccccc21` (stereo not drawn), for which the cytotoxicity at 10 µM was found to be 9.96%. For `O=C(O)[C@@H]1CN(C(=O)CN2Cc3ccccc3C2)C[C@H]1c1ccncc1` the value was 4.85%. On to `CS(=O)(=O)c1cncnc1C1CCCN(C(=O)Nc2ccc(F)cc2)C1` (stereo not drawn), for which the cytotoxicity at 10 µM is -1.86%. In the case of `CC(C)c1nc2n(n1)CC(NCc1nnc(-c3ccco3)o1)CC2` (stereo not drawn), the cytotoxicity at 10 µM was -9.78%. Take `COc1c(F)cc(-c2cccc3c2OC(CN)C3)cc1F` (stereo not drawn): the cytotoxicity at 10 µM is -53.7%. Next, `CCC(NS(C)(=O)=O)c1ccccc1OC` (stereo not drawn): -43.1%. Next, `CC(=O)N1CCCC2(CCN(c3nncs3)C2)C1` (stereo not drawn): -103%. On to `Cc1nn(C)cc1CN(C)C(=O)c1cccnc1`, for which the cytotoxicity at 10 µM was 0.992%. Take `CC(C)N1CCn2c(COCC3CCOCC3)cnc2C1C` (stereo not drawn): the cytotoxicity at 10 µM turned out to be 8.22%.

Take `Cc1cc(C)cc(C(=O)NCCCC2(C3OCCO3)CCOCC2)c1`: the cytotoxicity at 10 µM came out at 9.4%. In the case of `CCOC(=O)N1CCC(NC(=O)Nc2cccnc2OCC)CC1`, the cytotoxicity at 10 µM is -31.9%.

Turning to `CCCN1CCC(c2nc3ccc(-c4cccc(F)c4)cn3n2)CC1`, the cytotoxicity at 10 µM is -125%.

As to `CCCNC(=O)CNc1ccc(C(=O)N2CCCCC2C)cc1C` (stereo not drawn), the cytotoxicity at 10 µM was -7.67%.

On to `c1c(CN2CCCC2)nc2n1CCNC2`, for which the cytotoxicity at 10 µM was found to be 9.94%.

`O=C(NCCc1nnc2n1CCCCC2)N1CCC2(CCOC2)C1` (stereo not drawn): the cytotoxicity at 10 µM came to 4.18%. Turning to `COC(=O)CCC(=O)N1CCc2nc(C(=O)N3CCOCC3)sc2CC1`, the cytotoxicity at 10 µM amounted to 15.3%. Next, `CC(C)(CO)Nc1cc(-c2ccccc2)ncn1`: -7.8%.

`O=C(c1ccc(F)cc1F)N1C[C@@H]2CC[C@H]1CN(Cc1ccccc1)C2`: the cytotoxicity at 10 µM amounted to 5.04%.

Take `COc1cc(C2(C(=O)N3CCCC(n4cncn4)C3)CC2)ccc1C` (stereo not drawn): the cytotoxicity at 10 µM was -6.16%. For `COCCN1CC[C@@H]2OC(COCC(=O)N3CCCC3)CC[C@@H]21` (stereo partly drawn) the value was -3.29%; for `Cn1ncc2c1C(COCC1CC1)CN(Cc1ccsc1)C2` (stereo not drawn), -1.11%. For `CN1CC(C(=O)Nc2ccc(OCC(F)(F)C(F)F)nc2)CC1=O` (stereo not drawn) the value was -8.64%; for `CSc1ccc(CN(C(=O)c2cc[nH]n2)C2CC2)cc1`, -44.4%; for `O=C(c1ccc(-c2ccc(O)nc2)s1)N1CCCCCC1`, 4.51%. For `Nc1nc(N2CCCCCC2)ncc1C(=O)NCc1ccc(F)c(Cl)c1`, the cytotoxicity at 10 µM was -0.585%. As to `Cc1nc(CN2CCCC(Cn3cncn3)C2)no1` (stereo not drawn), the cytotoxicity at 10 µM stood at 4.34%. For `Cc1ccc(Oc2ncccc2C(=O)N(C)CCCN(C)C)c(C)c1`, the cytotoxicity at 10 µM is -1.16%. As for `CCN1CCOC(CNCc2cnc(N(CC)CC)s2)C1` (stereo not drawn), the cytotoxicity at 10 µM was found to be 0.598%. With `Cc1nc(C)n(CC2CCCN(CCc3ccccc3)C2)n1` (stereo not drawn), the cytotoxicity at 10 µM was -3.12%. For `CC(C)(NC(=O)Nc1cnn(CC2CCCO2)c1)c1nccs1` (stereo not drawn) the value was -2.64%; for `CCN1CC2(CCC1=O)CCN(Cc1cscn1)CC2`, 2.48%; for `CC(CN1CCCC1=O)NC(=O)c1cc(=O)[nH]c2ccc(Cl)cc12` (stereo not drawn), -7.14%. For `O=C(Cn1ccnc1)N1C[C@@H]2CC[C@H](Oc3ccccc3F)[C@@H]2C1` the value was -28.9%. For `O=C(c1ccc(Cl)o1)N1CCCC1c1nnc2n1CCCCC2` (stereo not drawn), the cytotoxicity at 10 µM is -4.52%. Next, `CCc1ccc(CN(CC)Cc2ccc(S(=O)(=O)NC)cc2)cc1`: -8.55%. For the compound `Cc1ccsc1CN1CCc2c(nc(N3CCCCC3C)[nH]c2=O)C1` (stereo not drawn), the cytotoxicity at 10 µM is -3.42%.

On to `CCc1noc(C(C)N2CCC(C)CC2)n1` (stereo not drawn), for which the cytotoxicity at 10 µM was -7.6%. In the case of `CN1CCOC[C@H]1c1nc(-c2cccnc2)c[nH]1`, the cytotoxicity at 10 µM was -0.405%. As to `CC(=O)c1ccc(C(=O)Nc2ccnc(N(C)C)n2)cc1`, the cytotoxicity at 10 µM came to 2.49%. Next, `COc1ccc2c(ccn2CCC(=O)N[C@H](C(=O)O)C(C)C)c1`: 5.98%.

For the origin of these results see ChEMBL document CHEMBL4513216, “Probing the Open Global Health Chemical Diversity Library for Multistage-Active Starting Points for Next-Generation Antimalarials” (ACS Infect Dis, 2020).
